# Compound activity as filed in PubChem.
# This is a sample that favours compounds with a hit; in the whole collection about 5.5% have one here.
# PostGolgi ctrl: growth inhibition of yeast control strain, primary screen, counter-screen for post-Golgi transport modulator project. efflux-deficient yeast background strain, growth absorbance A615, 16 h. inhibition, % at 10 µM. actives 5% (n = 98,000)
# tolC growth inh: growth inhibitors of E. coli tolC mutant, primary screen, strain BW25113 ΔtolC::kan, 384-well; AID 573, 2007; growth inhibition, % at 10 µM (by protocol); OD615; actives 2.2% (n = 65,000);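 active = growth inhibition at or above a cutoff equal to the mean over every tested compound plus 3 SD, cut at about 60% in these data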;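 note: growth measured after 20 h incubation at 37 °C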
#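 Assay system: tolC-deleted E. coli BW25113. Medium: kanamycin-containing LB broth (50 µg/mL). Dosing: 10 µM final, single dose. Timing: bacterial growth with compound for 20 h at 37 °C. Detection: A615 absorbance measurement. Read-out basis: growth inhibition in percent.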
# E coli WT exp: growth inhibitors of wild-type E. coli, primary screen, strain BW25113, expanded library, OD600. OD600 absorbance. growth inhibition, % at 100 µM. actives 0.15% (n = 98,000);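 active = growth inhibition above about 50% at one test dose, limit read from the data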;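 note: growth measured after 20 h incubation at 37 °C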
# PostGolgi yeast: phenotypic screen on post-Golgi transport, primary screen; AID 739, 2007; post-Golgi transport phenotypic cell assay; actives 0.9% (n = 98,000); inhibition, % at 10 µM;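 note: yeast cells grown in 1536-well plates; yeast grown about 18 h at 30C before absorbance read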
# HePTP inh: inhibitors of human HePTP phosphatase, primary screen, biochemical, absorbance, leukemia target; Tyrosine-protein phosphatase non-receptor type 7 (Homo sapiens), P35236; AID 521, 2006; recombinant HePTP phosphatase activity, OD absorbance; actives 0.64% (n = 110,000); inhibition, % at 20 µM; in the data active = inhibition above about 50%
# PLAP activator: PLAP enzyme activators, biochemical, luminescence, HTS | activation fold at 20 µM | actives 1.2% (n = 96,000) | Alkaline phosphatase, placental type (Homo sapiens), P05187 | purified PLAP enzyme, luminescent substrate read-out; hits give high values | AID 696, 2007; in the data active = activation fold above about 2
# Target sequence (P05187 whole entry, looked up): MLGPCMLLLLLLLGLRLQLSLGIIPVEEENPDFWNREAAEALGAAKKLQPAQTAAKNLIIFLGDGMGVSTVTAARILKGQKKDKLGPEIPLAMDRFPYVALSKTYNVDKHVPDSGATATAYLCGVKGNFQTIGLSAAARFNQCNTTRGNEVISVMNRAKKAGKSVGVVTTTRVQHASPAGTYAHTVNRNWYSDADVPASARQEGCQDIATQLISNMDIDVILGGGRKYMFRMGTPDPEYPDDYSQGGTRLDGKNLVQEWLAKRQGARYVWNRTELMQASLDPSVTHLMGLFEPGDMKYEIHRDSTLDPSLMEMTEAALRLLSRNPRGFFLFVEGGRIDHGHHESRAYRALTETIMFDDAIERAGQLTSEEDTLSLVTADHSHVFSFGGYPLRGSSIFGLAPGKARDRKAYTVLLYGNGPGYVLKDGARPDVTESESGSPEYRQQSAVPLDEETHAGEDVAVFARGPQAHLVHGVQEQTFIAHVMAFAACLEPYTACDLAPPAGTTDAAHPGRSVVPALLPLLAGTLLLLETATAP
# Numbers stand for hits; n = inactive; x = not tested or not shown. Cut-off read from the data, not from the text of the source, unless noted: active = inhibition above about 30%; inactive = the rest.
SMILES,PostGolgi ctrl,tolC growth inh,E coli WT exp,PostGolgi yeast,HePTP inh,PLAP activator
Cc1ccc(S(=O)(=O)NCCSc2nnnn2-c2cc(C)ccc2C)cc1,n,68,n,n,n,n
C/C(=N\OCc1nc2c3c4c(sc3ncn2n1)C(C)(C)NC(C)(C)C4)c1ccc(Br)cc1,x,x,x,x,n,x
CCCCOc1ccc(-c2ncc(C(=O)O)c(C)n2)cc1,n,n,n,43.8,n,n
COC(=O)Cc1cc(=O)[nH]c(Nc2nc3ccccc3o2)n1,n,n,n,n,n,2.6
COC(=O)c1c(NC(=O)Cc2cccs2)sc2c1CCCC2,n,69.9,n,n,n,n
COc1ccc(Cl)cc1-c1n[nH]c(=S)n1C1CCCCC1,n,x,n,n,x,2.4
O=C(CSc1ncnc2sc3c(c12)CCCC3)c1ccco1,46,n,n,n,n,n
Cc1cc(C)n2c(SCc3cccs3)nnc2n1,37.4,n,n,n,x,n
CSc1nc2ccc(S(=O)(=O)N(C)C)cc2s1,n,x,n,n,x,n
CN(C)c1oc(-c2ccccc2Cl)nc1P(=O)(c1ccccc1)c1ccccc1,n,x,n,30.8,x,n
O=C(Nc1ccc(Cl)c(F)c1)c1cnn2c1NC(c1ccc(Br)cc1)CC2C(F)(F)F (stereo unspecified),x,x,x,x,n,x
CCCCc1ccc(Nc2ncnc3nc[nH]c23)cc1,60,n,n,n,n,n
O=C(Nc1cccc([N+](=O)[O-])c1)c1cccc(S(=O)(=O)N(CCO)CCO)c1,x,x,x,x,n,x
C/C(=C\C(=O)OCCOCCOC(=O)/C=C(\C)NC1CC(C)(C)NC(C)(C)C1)NC1CC(C)(C)NC(C)(C)C1,x,x,x,x,n,x
CCCSc1nsc(NC(=O)C(c2ccccc2)c2ccccc2)n1,35,x,n,n,x,n
CC1=C(C(=O)OCCOc2ccccc2)C(c2coc3ccc(C)cc3c2=O)C2=C(CCCC2=O)N1 (stereo unspecified),x,x,x,x,n,x
Cc1ccc(C=C2C(=O)NC(=S)N(c3ccccc3Cl)C2=O)o1,x,x,x,x,65.1,x
CC(=O)Nc1ccc(S(=O)(=O)N(c2ccccc2F)S(=O)(=O)c2ccc(NC(C)=O)cc2)cc1,x,x,x,x,n,x
COc1ccc(NC(=O)C2=C(C)NC(=O)NC2c2ccc(OC)cc2OC)cc1 (stereo unspecified),x,x,x,x,n,x
CN(C)c1nc(N(C)C)nc(N2CC(=O)N(N)C2=N)n1,x,x,x,x,n,x
O=C(c1cc(Cl)ccc1[N+](=O)[O-])N1CCN(c2cccc(Cl)c2)CC1,x,x,x,x,n,x
C=CCc1c(C)nc(SC)nc1Nc1ccc(C)cc1,32,x,n,n,x,n
CC(=O)N1N=C(c2cccc(Cl)c2)OC1c1ccc(C(C)C)cc1 (stereo unspecified),35.4,x,n,n,x,n
CC(C)Oc1ccccc1NC(=O)c1ccc(Cl)cc1Cl,x,x,x,x,n,x
COc1ccc(OC)c(NC(=O)Cc2coc3ccc(C)cc23)c1,n,n,n,n,n,n
SMILES,PostGolgi ctrl,tolC growth inh,E coli WT exp,PostGolgi yeast,HePTP inh,PLAP activator
CCn1cc(C(=O)OCC(=O)OC2CC(C)CCC2C(C)C)c(=O)c2ccc(C)nc21 (stereo unspecified),n,84,n,n,n,n
CCOC(=O)c1c(NC(=O)/C=C/c2ccco2)sc2c1CCCC2,x,x,x,x,n,x
CCCCCC/C(=N/O)c1ccccn1,40.4,100.0,n,n,n,n
Cc1ccccc1Cc1c(C)nc2nc(SCC(=O)NCc3ccco3)nn2c1C,n,n,n,n,n,n
O=C(C1CCCN(S(=O)(=O)c2ccc(Cl)cc2)C1)N(Cc1cccs1)C1CC1 (stereo unspecified),n,n,n,93.8,n,n
CC1CCc2c(sc(NC(=O)C(C(C)C)N3C(=O)c4ccccc4C3=O)c2C(N)=O)C1 (stereo unspecified),x,x,x,x,n,x
C=CCc1cc(C)ccc1OCC(O)CN1CCN(c2ccccc2)CC1 (stereo unspecified),n,67,n,n,n,n
C/C=N/N=C1/NC(=O)C(CC(=O)Nc2ccc(Cl)c(Cl)c2)S1 (stereo unspecified),x,x,x,x,n,x
CCn1nnc(NC(=O)CSc2ccc(Cl)cc2)n1,n,n,n,n,n,n
Cc1cc(OCC(F)(F)C(F)(F)C(F)(F)C(F)(F)C(F)(F)C(F)F)nc(N)n1,n,x,n,37,x,n
COCc1[nH][nH]c(=O)c1C=Nc1ccc(Cl)cc1,n,x,n,n,x,n
CC1(C)CC(=O)C(C=NCCN2CCN(CCCCS(=O)(=O)O)CC2)=C(O)C1,33,n,n,n,n,n
COCCn1nnnc1SCC(=O)N1CCCCC1,30,n,n,n,n,x
C=CCn1c(SCC(=O)NC2CCCCC2)nnc1C1CCCCC1,n,x,n,n,x,n
COc1ccc(CC(=O)Nc2oc(-c3ccccc3)c(-c3ccccc3)c2C#N)cc1,x,x,x,x,n,x
Cc1cccc(/C=C2/SC(=O)N(Cc3ccccc3Cl)C2=O)n1,39,x,n,n,x,n
C(=C\c1ccccc1)/CSc1nnc(-c2ccco2)n1-c1ccccc1,x,x,x,x,n,x
CC1=CC(C)(C)Nc2ccc(OC(=O)c3sc4cc([N+](=O)[O-])ccc4c3Cl)cc21,x,x,x,x,n,x
N#Cc1c(NC(=O)CSc2n[nH]c(Cc3ccccc3)n2)oc(-c2ccccc2)c1-c1ccccc1,n,64,n,n,n,n
CCCCOC(=O)Cc1c(O)c2ccccc2[nH]c1=O,n,n,n,32.3,n,n
CCN(CC)c1nc(OCCNC(=O)Nc2ccccc2)nc(N(CC)CC)n1,n,x,n,n,x,2.1
O=C(NCc1ccccc1)C1CCCCC1,x,x,x,x,n,x
Cc1ccc(Sc2cnn(-c3ccccc3)c(=O)c2Cl)cc1,n,x,n,n,x,n
Clc1ccc(-c2cnc(Oc3ccccc3)nc2)cc1,n,x,n,33.1,x,n
COc1ccc(-c2c3c(=O)n(C)c(=O)n(C)c3c3nnc4ccccc4n23)cc1,x,n,x,x,n,x
SMILES,PostGolgi ctrl,tolC growth inh,E coli WT exp,PostGolgi yeast,HePTP inh,PLAP activator
CCc1cccc(C)c1NC(=O)c1cc(OC)c(OC)cc1[N+](=O)[O-],x,x,x,x,n,x
O=C(Nc1nc2cc(Cl)ccc2s1)C1CCCN(S(=O)(=O)c2cccc3cccnc23)C1 (stereo unspecified),36,x,n,n,x,n
COc1ccc(-c2[nH]c3[n+](c2N)CCS3)cc1,x,x,x,x,n,x
Cc1cc(N2CCOCC2)n2nc(C)c(-c3ccccc3)c2n1,n,n,n,n,n,n
O=S(=O)(Nc1ccc(-c2nc3ccccc3o2)cc1)c1ccccc1,39.2,93.1,n,n,n,n
COc1ccc(CCC(=O)Nc2cc(Cl)ccc2Cl)cc1,x,x,x,x,n,x
NC1=NC(=O)/C(=C/c2ccc(OC(=O)c3cccc([N+](=O)[O-])c3)cc2)S1,x,x,x,x,n,x
